Data reported in ChEMBL document CHEMBL1152495, “Synthesis and antimicrobial studies of novel methylene bridged benzisoxazolyl imidazo[2,1-b][1,3,4]thiadiazole derivatives” (2009).
Converted amounts (≈) assume the structure as drawn.

tested on: Staphylococcus aureus; test: Antibacterial activity against Staphylococcus aureus ATCC 25923 at 100 ug/ml after 24 hrs by agar well diffusion method; type: functional; conditions: ATCC 25923, 24 h, read-out: IZ
Outline: (§1)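 Agar well diffusion on Mueller Hinton agar (20 mL per dish), seeded homogeneously with liquid bacterial culture by spread plating. Samples loaded directly into wells, dimethylformamide as solvent control, ampicillin as reference drug. Plates incubated at 37 °C for 24 h. All determinations done in triplicate.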

Row | Compound | zone of inhibition at 100 µg/mL
1 | COc1ccc(-c2cn3nc(Cc4noc5ccccc45)sc3n2)cc1 | 10 mm
2 | O=c1oc2ccccc2cc1-c1cn2nc(Cc3noc4ccccc34)sc2n1 | 13 mm
3 | Clc1ccc(-c2cn3nc(Cc4noc5ccccc45)sc3n2)cc1 | 12 mm
4 | O=Nc1c(-c2ccc(Cl)cc2)nc2sc(Cc3noc4ccccc34)nn12 | 10 mm
5 | N#CSc1c(-c2ccc(Br)cc2)nc2sc(Cc3noc4ccccc34)nn12 | 12 mm
6 | COc1ccc(-c2nc3sc(Cc4noc5ccccc45)nn3c2Br)cc1 | 11 mm
7 | CC1(C)S[C@@H]2[C@H](NC(=O)[C@H](N)c3ccccc3)C(=O)N2[C@H]1C(=O)O [AMPICILLIN] | 19 mm

tested on: Bacillus subtilis; test: Antibacterial activity against Bacillus subtilis ATCC 6633 at 100 ug/ml after 24 hrs by agar well diffusion method; type: functional; conditions: ATCC 6633, 24 h, read-out: IZ; outline: as §1

Row | Compound | zone of inhibition at 100 µg/mL
8 | COc1ccc(-c2cn3nc(Cc4noc5ccccc45)sc3n2)cc1 | 14 mm
9 | O=c1oc2ccccc2cc1-c1cn2nc(Cc3noc4ccccc34)sc2n1 | 15 mm
10 | Clc1ccc(-c2cn3nc(Cc4noc5ccccc45)sc3n2)cc1 | 17 mm
11 | O=Nc1c(-c2ccc(Cl)cc2)nc2sc(Cc3noc4ccccc34)nn12 | 14 mm
12 | N#CSc1c(-c2ccc(Br)cc2)nc2sc(Cc3noc4ccccc34)nn12 | 14 mm
13 | COc1ccc(-c2nc3sc(Cc4noc5ccccc45)nn3c2Br)cc1 | 18 mm
14 | CC1(C)S[C@@H]2[C@H](NC(=O)[C@H](N)c3ccccc3)C(=O)N2[C@H]1C(=O)O [AMPICILLIN] | 18 mm

tested on: Escherichia coli; test: Antibacterial activity against Escherichia coli ATCC 35218 at 100 ug/ml after 24 hrs by agar well diffusion method; type: functional; conditions: ATCC 35218, 24 h, read-out: IZ; outline: as §1

Row | Compound | zone of inhibition at 100 µg/mL
15 | COc1ccc(-c2cn3nc(Cc4noc5ccccc45)sc3n2)cc1 | 12 mm
16 | O=c1oc2ccccc2cc1-c1cn2nc(Cc3noc4ccccc34)sc2n1 | 10 mm
17 | Clc1ccc(-c2cn3nc(Cc4noc5ccccc45)sc3n2)cc1 | 18 mm
18 | O=Nc1c(-c2ccc(Cl)cc2)nc2sc(Cc3noc4ccccc34)nn12 | 13 mm
19 | N#CSc1c(-c2ccc(Br)cc2)nc2sc(Cc3noc4ccccc34)nn12 | 15 mm
20 | COc1ccc(-c2nc3sc(Cc4noc5ccccc45)nn3c2Br)cc1 | 16 mm
21 | CC1(C)S[C@@H]2[C@H](NC(=O)[C@H](N)c3ccccc3)C(=O)N2[C@H]1C(=O)O [AMPICILLIN] | 16 mm

tested on: Pseudomonas aeruginosa; test: Antibacterial activity against Pseudomonas aeruginosa ATCC 10145 at 100 ug/ml after 24 hrs by agar well diffusion method; type: functional; conditions: ATCC 10145, 24 h, read-out: IZ; outline: as §1

Row | Compound | zone of inhibition at 100 µg/mL
22 | COc1ccc(-c2cn3nc(Cc4noc5ccccc45)sc3n2)cc1 | 11 mm
23 | O=c1oc2ccccc2cc1-c1cn2nc(Cc3noc4ccccc34)sc2n1 | 10 mm
24 | Clc1ccc(-c2cn3nc(Cc4noc5ccccc45)sc3n2)cc1 | 12 mm
25 | O=Nc1c(-c2ccc(Cl)cc2)nc2sc(Cc3noc4ccccc34)nn12 | 15 mm
26 | N#CSc1c(-c2ccc(Br)cc2)nc2sc(Cc3noc4ccccc34)nn12 | 18 mm
27 | COc1ccc(-c2nc3sc(Cc4noc5ccccc45)nn3c2Br)cc1 | 17 mm
28 | CC1(C)S[C@@H]2[C@H](NC(=O)[C@H](N)c3ccccc3)C(=O)N2[C@H]1C(=O)O [AMPICILLIN] | 17 mm

tested on: Candida albicans; test: Antifungal activity against Candida albicans at 100 ug/ml after 72 hrs by agar well diffusion method; type: functional; conditions: read-out: IZ
Outline: (§2)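 Fungi grown on Potato Dextrose Agar (20 mL per dish), seeded homogeneously with liquid culture by spread plating. Samples loaded directly into agar wells, with dimethylformamide as solvent control and clotrimazole as reference drug. Plates incubated at 25 °C for 72 h, triplicate determinations.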

Row | Compound | zone of inhibition at 100 µg/mL
29 | Clc1ccccc1C(c1ccccc1)(c1ccccc1)n1ccnc1 [CLOTRIMAZOLE] | 22 mm
30 | COc1ccc(-c2cn3nc(Cc4noc5ccccc45)sc3n2)cc1 | 15 mm
31 | O=c1oc2ccccc2cc1-c1cn2nc(Cc3noc4ccccc34)sc2n1 | 20 mm
32 | Clc1ccc(-c2cn3nc(Cc4noc5ccccc45)sc3n2)cc1 | 11 mm
33 | O=Nc1c(-c2ccc(Cl)cc2)nc2sc(Cc3noc4ccccc34)nn12 | 15 mm
34 | N#CSc1c(-c2ccc(Br)cc2)nc2sc(Cc3noc4ccccc34)nn12 | 14 mm
35 | COc1ccc(-c2nc3sc(Cc4noc5ccccc45)nn3c2Br)cc1 | 10 mm

tested on: Aspergillus fumigatus; test: Antifungal activity against Aspergillus fumigatus at 100 ug/ml after 72 hrs by agar well diffusion method; type: functional; conditions: read-out: IZ; outline: as §2

Row | Compound | zone of inhibition at 100 µg/mL
36 | Clc1ccccc1C(c1ccccc1)(c1ccccc1)n1ccnc1 [CLOTRIMAZOLE] | 20 mm
37 | COc1ccc(-c2cn3nc(Cc4noc5ccccc45)sc3n2)cc1 | 19 mm
38 | O=c1oc2ccccc2cc1-c1cn2nc(Cc3noc4ccccc34)sc2n1 | 13 mm
39 | Clc1ccc(-c2cn3nc(Cc4noc5ccccc45)sc3n2)cc1 | 16 mm
40 | O=Nc1c(-c2ccc(Cl)cc2)nc2sc(Cc3noc4ccccc34)nn12 | 17 mm
41 | N#CSc1c(-c2ccc(Br)cc2)nc2sc(Cc3noc4ccccc34)nn12 | 12 mm
42 | COc1ccc(-c2nc3sc(Cc4noc5ccccc45)nn3c2Br)cc1 | 15 mm

tested on: Staphylococcus aureus; test: Antibacterial activity against Staphylococcus aureus ATCC 25923 after 24 hrs by agar well diffusion method; type: functional; conditions: ATCC 25923, 24 h; outline: as §1

Row | Compound | MIC
43 | COc1ccc(-c2cn3nc(Cc4noc5ccccc45)sc3n2)cc1 | 3.5 µg/mL (≈ 9.66 µM)
44 | O=c1oc2ccccc2cc1-c1cn2nc(Cc3noc4ccccc34)sc2n1 | 3 µg/mL (≈ 7.49 µM)
45 | Clc1ccc(-c2cn3nc(Cc4noc5ccccc45)sc3n2)cc1 | 2 µg/mL (≈ 5.45 µM)
46 | O=Nc1c(-c2ccc(Cl)cc2)nc2sc(Cc3noc4ccccc34)nn12 | 2 µg/mL (≈ 5.05 µM)
47 | N#CSc1c(-c2ccc(Br)cc2)nc2sc(Cc3noc4ccccc34)nn12 | 1.5 µg/mL (≈ 3.2 µM)
48 | COc1ccc(-c2nc3sc(Cc4noc5ccccc45)nn3c2Br)cc1 | 1.5 µg/mL (≈ 3.4 µM)
49 | CC1(C)S[C@@H]2[C@H](NC(=O)[C@H](N)c3ccccc3)C(=O)N2[C@H]1C(=O)O [AMPICILLIN] | 1 µg/mL (≈ 2.86 µM)

tested on: Bacillus subtilis; test: Antibacterial activity against Bacillus subtilis ATCC 6633 after 24 hrs by agar well diffusion method; type: functional; conditions: ATCC 6633, 24 h; outline: as §1

Row | Compound | MIC
50 | COc1ccc(-c2cn3nc(Cc4noc5ccccc45)sc3n2)cc1 | 2.5 µg/mL (≈ 6.9 µM)
51 | O=c1oc2ccccc2cc1-c1cn2nc(Cc3noc4ccccc34)sc2n1 | 1 µg/mL (≈ 2.5 µM)
52 | Clc1ccc(-c2cn3nc(Cc4noc5ccccc45)sc3n2)cc1 | 0.5 µg/mL (≈ 1.36 µM)
53 | O=Nc1c(-c2ccc(Cl)cc2)nc2sc(Cc3noc4ccccc34)nn12 | 1.5 µg/mL (≈ 3.79 µM)
54 | N#CSc1c(-c2ccc(Br)cc2)nc2sc(Cc3noc4ccccc34)nn12 | 2 µg/mL (≈ 4.27 µM)
55 | COc1ccc(-c2nc3sc(Cc4noc5ccccc45)nn3c2Br)cc1 | 0.5 µg/mL (≈ 1.13 µM)
56 | CC1(C)S[C@@H]2[C@H](NC(=O)[C@H](N)c3ccccc3)C(=O)N2[C@H]1C(=O)O [AMPICILLIN] | 0.5 µg/mL (≈ 1.43 µM)

tested on: Escherichia coli; test: Antibacterial activity against Escherichia coli ATCC 35218 after 24 hrs by agar well diffusion method; type: functional; conditions: ATCC 35218, 24 h; outline: as §1

Row | Compound | MIC
57 | COc1ccc(-c2cn3nc(Cc4noc5ccccc45)sc3n2)cc1 | 3 µg/mL (≈ 8.28 µM)
58 | O=c1oc2ccccc2cc1-c1cn2nc(Cc3noc4ccccc34)sc2n1 | 3.5 µg/mL (≈ 8.74 µM)
59 | Clc1ccc(-c2cn3nc(Cc4noc5ccccc45)sc3n2)cc1 | 1.5 µg/mL (≈ 4.09 µM)
60 | O=Nc1c(-c2ccc(Cl)cc2)nc2sc(Cc3noc4ccccc34)nn12 | 3 µg/mL (≈ 7.58 µM)
61 | N#CSc1c(-c2ccc(Br)cc2)nc2sc(Cc3noc4ccccc34)nn12 | 2 µg/mL (≈ 4.27 µM)
62 | COc1ccc(-c2nc3sc(Cc4noc5ccccc45)nn3c2Br)cc1 | 2 µg/mL (≈ 4.53 µM)

tested on: Pseudomonas aeruginosa; test: Antibacterial activity against Pseudomonas aeruginosa ATCC 10145 after 24 hrs by agar well diffusion method; type: functional; conditions: ATCC 10145, 24 h; outline: as §1

Row | Compound | MIC
63 | COc1ccc(-c2cn3nc(Cc4noc5ccccc45)sc3n2)cc1 | 3 µg/mL (≈ 8.28 µM)
64 | O=c1oc2ccccc2cc1-c1cn2nc(Cc3noc4ccccc34)sc2n1 | 3 µg/mL (≈ 7.49 µM)
65 | Clc1ccc(-c2cn3nc(Cc4noc5ccccc45)sc3n2)cc1 | 3 µg/mL (≈ 8.18 µM)
66 | O=Nc1c(-c2ccc(Cl)cc2)nc2sc(Cc3noc4ccccc34)nn12 | 2.5 µg/mL (≈ 6.32 µM)
67 | N#CSc1c(-c2ccc(Br)cc2)nc2sc(Cc3noc4ccccc34)nn12 | 2 µg/mL (≈ 4.27 µM)
68 | COc1ccc(-c2nc3sc(Cc4noc5ccccc45)nn3c2Br)cc1 | 2 µg/mL (≈ 4.53 µM)
69 | CC1(C)S[C@@H]2[C@H](NC(=O)[C@H](N)c3ccccc3)C(=O)N2[C@H]1C(=O)O [AMPICILLIN] | 2 µg/mL (≈ 5.72 µM)

tested on: Candida albicans; test: Antifungal activity against Candida albicans after 72 hrs by agar well diffusion method; type: functional; conditions: not given; outline: as §2

Row | Compound | MIC
70 | Clc1ccccc1C(c1ccccc1)(c1ccccc1)n1ccnc1 [CLOTRIMAZOLE] | 2 µg/mL (≈ 5.8 µM)
71 | COc1ccc(-c2cn3nc(Cc4noc5ccccc45)sc3n2)cc1 | 3 µg/mL (≈ 8.28 µM)
72 | O=c1oc2ccccc2cc1-c1cn2nc(Cc3noc4ccccc34)sc2n1 | 2.5 µg/mL (≈ 6.24 µM)
73 | Clc1ccc(-c2cn3nc(Cc4noc5ccccc45)sc3n2)cc1 | 3.5 µg/mL (≈ 9.54 µM)
74 | O=Nc1c(-c2ccc(Cl)cc2)nc2sc(Cc3noc4ccccc34)nn12 | 3 µg/mL (≈ 7.58 µM)
75 | N#CSc1c(-c2ccc(Br)cc2)nc2sc(Cc3noc4ccccc34)nn12 | 3 µg/mL (≈ 6.41 µM)
76 | COc1ccc(-c2nc3sc(Cc4noc5ccccc45)nn3c2Br)cc1 | 4 µg/mL (≈ 9.06 µM)

tested on: Aspergillus fumigatus; test: Antifungal activity against Aspergillus fumigatus after 72 hrs by agar well diffusion method; type: functional; conditions: not given; outline: as §2

Row | Compound | MIC
77 | Clc1ccccc1C(c1ccccc1)(c1ccccc1)n1ccnc1 [CLOTRIMAZOLE] | 2 µg/mL (≈ 5.8 µM)
78 | COc1ccc(-c2cn3nc(Cc4noc5ccccc45)sc3n2)cc1 | 2 µg/mL (≈ 5.52 µM)
79 | O=c1oc2ccccc2cc1-c1cn2nc(Cc3noc4ccccc34)sc2n1 | 3.5 µg/mL (≈ 8.74 µM)
80 | Clc1ccc(-c2cn3nc(Cc4noc5ccccc45)sc3n2)cc1 | 1.5 µg/mL (≈ 4.09 µM)
81 | O=Nc1c(-c2ccc(Cl)cc2)nc2sc(Cc3noc4ccccc34)nn12 | 2.5 µg/mL (≈ 6.32 µM)
82 | N#CSc1c(-c2ccc(Br)cc2)nc2sc(Cc3noc4ccccc34)nn12 | 4 µg/mL (≈ 8.54 µM)
83 | COc1ccc(-c2nc3sc(Cc4noc5ccccc45)nn3c2Br)cc1 | 2.5 µg/mL (≈ 5.66 µM)
